Columns and labels:
[1] = biological target: Serotonin 2 receptors; 5-HT2a & 5-HT2c (Homo sapiens) (UniProt P28223+P28335); experiment: Selectivity index determined from binding affinities of 5-HT2C and 5-HT2A.; assay type: protein assay
Cytochrome P450 1A2 = biological target: T1, Cytochrome P450 1A2 (Homo sapiens, UniProt P05177); experiment: Inhibition of heterologously expressed human cytochrome P450 1A2.; assay type: ADME
T1 sequence (P05177 whole entry): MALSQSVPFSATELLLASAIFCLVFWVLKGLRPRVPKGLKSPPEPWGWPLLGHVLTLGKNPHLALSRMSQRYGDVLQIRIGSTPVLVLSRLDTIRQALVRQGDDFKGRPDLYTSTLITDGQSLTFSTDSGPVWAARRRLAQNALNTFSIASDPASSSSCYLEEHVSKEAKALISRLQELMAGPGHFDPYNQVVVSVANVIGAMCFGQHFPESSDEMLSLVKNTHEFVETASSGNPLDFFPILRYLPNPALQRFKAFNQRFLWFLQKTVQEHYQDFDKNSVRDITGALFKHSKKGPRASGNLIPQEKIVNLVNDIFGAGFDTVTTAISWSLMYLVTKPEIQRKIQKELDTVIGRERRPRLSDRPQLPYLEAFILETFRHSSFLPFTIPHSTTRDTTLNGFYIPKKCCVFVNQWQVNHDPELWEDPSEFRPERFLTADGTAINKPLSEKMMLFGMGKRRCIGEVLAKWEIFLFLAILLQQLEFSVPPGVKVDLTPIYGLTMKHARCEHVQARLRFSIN
How it was run: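 Heterologously expressed human CYP1A2 in an isoform-selective assay. Substrate: caffeine N3-demethylation at 500 µM, at the substrate Km.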

[2] = biological target: Serotonin receptor (2b and 2c) (Homo sapiens) (UniProt P41595+P28335); experiment: Selectivity index determined from the binding affinities of 5-HT2C and 5-HT2B.; assay type: protein assay
[3] = biological target: T2, 5-hydroxytryptamine receptor 2C (Homo sapiens, UniProt P28335); experiment: Binding affinity towards human cloned 5-hydroxytryptamine receptor 2C in HEK293 cells, using [3H]mesulergine as radioligand.; assay type: cell-based
T2 sequence (P28335 whole entry): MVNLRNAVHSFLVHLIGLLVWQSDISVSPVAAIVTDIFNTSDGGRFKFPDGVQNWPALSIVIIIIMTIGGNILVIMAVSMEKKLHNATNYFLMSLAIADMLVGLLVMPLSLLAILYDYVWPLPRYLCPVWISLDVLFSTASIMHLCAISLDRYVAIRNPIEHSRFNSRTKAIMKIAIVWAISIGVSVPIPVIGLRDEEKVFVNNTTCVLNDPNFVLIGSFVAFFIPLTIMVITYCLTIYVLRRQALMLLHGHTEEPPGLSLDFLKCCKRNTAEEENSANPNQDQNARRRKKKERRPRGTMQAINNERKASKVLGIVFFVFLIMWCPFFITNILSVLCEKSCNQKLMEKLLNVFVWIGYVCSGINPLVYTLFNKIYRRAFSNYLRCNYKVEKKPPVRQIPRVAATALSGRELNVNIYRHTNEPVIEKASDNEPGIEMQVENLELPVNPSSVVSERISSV
How it was run: (§1)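 Competition binding at human cloned receptors expressed in HEK 293 cells. Radioligands: [3H]ketanserin for 5-HT2A, [3H]5-HT for 5-HT2B, [3H]mesulergine for 5-HT2C. Values are pKi, given as the mean of at least two determinations, each within 0.2 log unit of the mean.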

[4] = biological target: 5-hydroxytryptamine receptor 2A (Homo sapiens, UniProt P28223); experiment: Binding affinity towards human cloned 5-hydroxytryptamine receptor 2A in HEK293 cells, using [3H]ketanserin as radioligand.; assay type: cell-based; how it was run: as §1
[5] = biological target: 5-hydroxytryptamine receptor 2B (Homo sapiens, UniProt P41595); experiment: Binding affinities towards human cloned 5-hydroxytryptamine 2B receptor in HEK293 cells using [3H]5-HT as radioligand.; assay type: cell-based; how it was run: as §1
Rattus norvegicus = experiment: Dose required to reverse mCPP induced hypolocomotion in rat after oral administration.; assay type: functional; conditions: read-out: ID50 (the source's name)
How it was run: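 Rat hypolocomotion model. The test compound was given orally, and mCPP was given at 7 mg/kg ip 30 min before the test. ID50 (mg/kg po) is the dose that reverses mCPP-induced hypolocomotion by 50%.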

5-hydroxytryptamine receptor 2B, sequence (P41595 whole entry): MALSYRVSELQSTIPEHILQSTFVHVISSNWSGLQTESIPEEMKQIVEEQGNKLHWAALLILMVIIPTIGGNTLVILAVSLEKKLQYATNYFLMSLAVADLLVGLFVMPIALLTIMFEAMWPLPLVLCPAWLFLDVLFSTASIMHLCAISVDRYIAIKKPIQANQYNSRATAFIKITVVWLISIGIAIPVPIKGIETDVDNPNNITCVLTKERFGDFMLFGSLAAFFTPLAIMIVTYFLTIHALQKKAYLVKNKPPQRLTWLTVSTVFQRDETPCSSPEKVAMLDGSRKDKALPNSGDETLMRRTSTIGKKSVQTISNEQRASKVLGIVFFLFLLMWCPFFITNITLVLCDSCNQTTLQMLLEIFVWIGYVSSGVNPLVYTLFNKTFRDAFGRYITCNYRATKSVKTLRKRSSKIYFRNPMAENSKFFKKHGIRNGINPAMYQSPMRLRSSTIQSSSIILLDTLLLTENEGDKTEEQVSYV
Serotonin 2 receptors; 5-HT2a & 5-HT2c (Homo sapiens), sequence (P28223 whole entry, looked up, one chain of several): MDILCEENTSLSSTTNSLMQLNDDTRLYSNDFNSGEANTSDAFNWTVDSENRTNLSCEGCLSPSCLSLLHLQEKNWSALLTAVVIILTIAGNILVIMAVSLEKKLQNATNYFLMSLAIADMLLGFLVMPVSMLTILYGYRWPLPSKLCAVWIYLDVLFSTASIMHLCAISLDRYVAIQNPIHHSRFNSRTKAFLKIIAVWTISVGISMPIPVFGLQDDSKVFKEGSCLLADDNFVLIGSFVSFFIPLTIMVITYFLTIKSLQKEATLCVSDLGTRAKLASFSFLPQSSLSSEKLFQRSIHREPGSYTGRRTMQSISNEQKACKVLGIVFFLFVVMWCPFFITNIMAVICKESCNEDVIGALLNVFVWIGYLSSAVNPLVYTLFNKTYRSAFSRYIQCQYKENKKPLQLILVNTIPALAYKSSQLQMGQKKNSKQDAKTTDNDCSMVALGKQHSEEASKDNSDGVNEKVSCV
5-hydroxytryptamine receptor 2A, sequence (P28223 whole entry): as the sequence (P28223 whole entry, looked up, one chain of several) above

| SMILES | Selectivity [1] | IC50 (Cytochrome P450 1A2) [nM] | Selectivity [2] | Ki [3] [nM] | Ki [4] [nM] | Ki [5] [nM] | inhibition at 1 µM (Cytochrome P450 1A2) [%] | ED50 (Rattus norvegicus) [mg/kg] |
| --- | --- | --- | --- | --- | --- | --- | --- | --- |
| COc1cc2c(cc1C(F)(F)F)N(C(=O)Nc1cccnc1)CC2 | 120 | 20 |  |  |  |  |  |  |
| COc1cc2c(cc1C(F)(F)F)N(C(=O)Nc1ccc(Oc3cccnc3)nc1)CC2 | 80 |  | 16 | 1.26 | 100 | 20 |  | 0.7 |
| COc1cc2c(cc1C(F)(F)F)N(C(=O)Nc1ccc(-c3ccncc3)cc1)CC2 | > 2000 |  | 3 | 5.01 | > 10000 | 12.6 |  |  |
| COc1cc2c(cc1C(F)(F)F)N(C(=O)Nc1cc3c(c(-c4cccnc4)c1)OCC3)CC2 | 500 | 2000 | 16 | 0.501 | 251 | 7.94 |  | 2 |
| COc1cc2c(cc1C(F)(F)F)N(C(=O)Nc1ccc(Cl)c(-c3cnccc3C)c1)CC2 | > 1500 | 11000 |  | 0.631 | > 1000 |  |  | 1.4 |
| COc1cc2c(cc1C(F)(F)F)N(C(=O)Nc1cc(-c3ccccc3)cc(-c3cccnc3)c1)CC2 | 250 |  | 6 | 2.51 | 631 | 15.8 |  | > 5 |
| COc1cc2c(cc1C(F)(F)F)N(C(=O)Nc1cccc(-c3ccccn3)c1)CC2 | 25 |  |  | 20 | 501 |  | 3 |  |
| COc1cc2c(cc1C(F)(F)F)N(C(=O)Nc1cccc(-c3c(C)ccnc3C)c1)CC2 | 80 |  | 5 | 2.51 | 200 | 12.6 |  |  |

Now from value to compound, other results behind:

| Selectivity [1] | IC50 (Cytochrome P450 1A2) [nM] | Selectivity [2] | Ki [3] [nM] | Ki [4] [nM] | Ki [5] [nM] | inhibition at 1 µM (Cytochrome P450 1A2) [%] | SMILES | ED50 (Rattus norvegicus) [mg/kg] |
| --- | --- | --- | --- | --- | --- | --- | --- | --- |
| 250 |  | 0.6 | 15.8 | 3980 | 10 |  | COc1cc2c(cc1C(F)(F)F)N(C(=O)Nc1ccc(-c3cccnc3)cc1)CC2 | > 10 |
| 16 |  |  | 25.1 | 398 |  |  | COc1cc2c(cc1C(F)(F)F)N(C(=O)Nc1cccc(-c3cccnc3)c1C)CC2 |  |
| 5000 | 7000 | 5 | 1 | 5010 | 5.01 |  | COc1cc2c(cc1C(F)(F)F)N(C(=O)Nc1ccc(C)c(-c3cccnc3)c1)CC2 | 1.6 |
| 250 | 73000 | 5 | 5.01 | 1260 | 25.1 |  | COc1cc2c(cc1C(F)(F)F)N(C(=O)Nc1ccc(Cl)c(-c3cccnc3)c1)CC2 | 5.5 |
| 200 | 4000 | 8 | 1 | 200 | 7.94 |  | COc1cc2c(cc1C(F)(F)F)N(C(=O)Nc1cccc(-c3cccnc3)c1)CC2 | 0.6 |
| 400 |  |  | 0.631 | 251 |  | 8 | COc1cc2c(cc1C(F)(F)F)N(C(=O)Nc1cccc(-c3cnccc3C)c1)CC2 | 5 |
| 1600 |  | 13 | 0.631 | 1580 | 7.94 |  | COc1cc2c(cc1C(F)(F)F)N(C(=O)Nc1cc(F)c(C)c(-c3cccnc3)c1)CC2 | > 5 |
| > 500 | 7000 | 10 | 2 | > 1000 | 20 |  | COc1cc2c(cc1C(F)(F)F)N(C(=O)Nc1cc(Br)cc(-c3cccnc3)c1)CC2 | 5 |
| 25 |  | 0.5 | 10 | 251 | 5.01 |  | COc1cc2c(cc1C(F)(F)F)N(C(=O)Nc1cccc(-c3cccnc3)c1Cl)CC2 |  |
| 4 |  | 1 | 2000 | 7940 | 2000 |  | COc1cc2c(cc1C(F)(F)F)N(C(=O)Nc1cc(-c3cccnc3)ccc1F)CC2 |  |

— ChEMBL document CHEMBL1132976, “Biarylcarbamoylindolines are novel and selective 5-HT(2C) receptor inverse agonists: identification of 5-methyl-1-[[2-[(2-methyl-3-pyridyl)oxy]- 5-pyridyl]carbamoyl]-6-trifluoromethylindoline (SB-243213) as a potential antidepressant/anxiolytic agent” (J Med Chem, 2000)
